In ChEMBL document CHEMBL1121686 (J Med Chem, 1981):
Where “and” joins values, the source holds several entries; their conditions need not be identical. Identical values can stand only once.

Key:
Rattus norvegicus [1] = assay: The compound tested for toxicity in kidney against male rat after intraperitoneal administration of 2.0 mmol/kg; Positive; format: organism-based; conditions: in vivo, ip
Outline: (§1)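 Young adult male Sprague-Dawley rats dosed intraperitoneally at 1.0 or 2.0 mmol/kg in aqueous solution. Animals were kept in metabolic cages with food and water ad libitum, and urine was collected over 48 h. Liver and kidney were examined histologically at 48 h. Liver was graded as vacuolation (1+) or centrilobular necrosis (2+, 3+, 4+); kidney was graded as deep cortical tubular necrosis.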

[2] = (§2) Percent total excretion of 3-(thiomethyl)acetaminophen sulfate; format: ADME
Outline: (§3)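 Urine was collected for 48 h from dosed rats or mice kept in metabolic cages. It was filtered (0.5 μm) and separated by reverse-phase HPLC at 2 mL/min, starting in phosphate-buffered solvent at pH 7.2. After a 4 min delay, methanol was raised linearly to 50% over 18 min. Detection was at 254 and 280 nm. Each metabolite was quantified from peak area using response factors from standards and expressed as % of total excreted metabolites.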

Rattus norvegicus [3] = organism: Rattus norvegicus; assay: (§4) Percent total excretion of acetaminophen; format: functional; outline: as §3
Rattus norvegicus [4] = organism: Rattus norvegicus; assay: (§5) Percent total excretion of N-methoxyacetaminophen glucuronide; format: functional; outline: as §3
Rattus norvegicus [5] = organism: Rattus norvegicus; assay: (§6) Percent total excretion of acetaminophen-mercapturic acid; format: functional; outline: as §3
Rattus norvegicus [6] = organism: Rattus norvegicus; assay: (§7) Percent total excretion of acetaminophen glucuronide; format: functional; outline: as §3
[7] = (§8) Percent total excretion of 3-(thiomethyl)acetaminophen glucuronide; format: ADME; outline: as §3
Rattus norvegicus [8] = organism: Rattus norvegicus; assay: Percent total excretion of acetaminophen cysteine conjugate; format: functional; outline: as §3
Rattus norvegicus [9] = organism: Rattus norvegicus; assay: (§9) Percent total excretion of 3-methoxyacetaminophen glucuronide; format: functional; outline: as §3
Rattus norvegicus [10] = organism: Rattus norvegicus; assay: as §8; format: functional; outline: as §3
Rattus norvegicus [11] = assay: The compound tested for toxicity in liver against male rat after intraperitoneal administration of 2.0 mmol/kg; format: organism-based; conditions: in vivo, ip; outline: as §1
[12] = as §7; format: ADME; outline: as §3
[13] = as §5; format: ADME; outline: as §3
[14] = as §4; format: ADME; outline: as §3
Mus musculus [15] = assay: The compound tested for toxicity in liver against male mouse after intraperitoneal administration of 2.0 mmol/kg; conditions: in vivo, ip
Rattus norvegicus [16] = assay: The compound tested for toxicity in liver against male rat after intraperitoneal administration of 1.0 mmol/kg; format: organism-based; conditions: in vivo, ip; outline: as §1
Mus musculus [17] = assay: The compound tested for toxicity in kidney against male mouse after intraperitoneal administration of 2.0 mmol/kg; format: organism-based; conditions: in vivo, ip
Outline: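 Young adult male Swiss mice given a single intraperitoneal dose of 2.0 mmol/kg in aqueous solution. Animals were held in metabolic cages with standard feed and water ad libitum, and urine was collected for 48 h. At 48 h, liver and kidneys were taken for histology. Liver was scored as vacuolation (1+) or centrilobular necrosis (2+ to 4+); kidney was scored as deep cortical tubular necrosis.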

Rattus norvegicus [18] = organism: Rattus norvegicus; assay: (§10) Percent total excretion of N-methoxyacetaminophen sulfate; format: functional; outline: as §3
Rattus norvegicus [19] = assay: The compound tested for toxicity in kidney against male rat after intraperitoneal administration of 1.0 mmol/kg; format: organism-based; conditions: in vivo, ip; outline: as §1
Rattus norvegicus [20] = organism: Rattus norvegicus; assay: Percent total excretion of acetaminophen sulfate; format: functional; outline: as §3
Rattus norvegicus [21] = assay: (§11) Percent dose excreted in 0-48 hours administered ip to male rat; format: ADME, organism-based; conditions: in vivo
Outline: (§12)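 Young adult male Sprague-Dawley rats were dosed i.p. with N-hydroxyacetaminophen in aqueous solution at 1.0 and 2.0 mmol/kg. Animals were held in metabolic cages with standard feed and water ad libitum, and urine was collected over 48 h. Quantitation was by gradient HPLC, using response factors from standard solutions.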

[22] = as §10; format: ADME; outline: as §3
Rattus norvegicus [23] = organism: Rattus norvegicus; assay: as §2; format: functional; outline: as §3
[24] = as §9; format: ADME; outline: as §3
Rattus norvegicus [25] = assay: as §11; format: functional; outline: as §12
[26] = as §6; format: ADME; outline: as §3
Mus musculus [27] = assay: Percent dose excreted in 0-48 hours administered ip to male mouse; format: ADME, organism-based; conditions: in vivo
Outline: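 Young adult male Swiss mice, previously housed on pine wood-chip bedding, received N-hydroxyacetaminophen in aqueous solution i.p. at 2.0 mmol/kg. They were then kept in metabolic cages with standard feed and water ad libitum. Urine was collected for 48 h and analysed by gradient reverse-phase HPLC, with peak areas calibrated against standard solutions.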

[28] = Percent of total excretion of acetaminophen cysteine conjugate; format: ADME; outline: as §3
Mus musculus [29] = assay: The compound tested for toxicity in kidney against female mouse after intravenous administration of 2.0 mmol/kg; Normal; format: organism-based; conditions: in vivo
Outline: (§13)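 Young adult female Swiss mice, previously housed on pine wood-chip bedding. The sodium salt was given in aqueous solution at 2.0 mmol/kg intravenously or 10 mmol/kg intragastrically. Animals were housed in metabolic cages with feed and water ad libitum for 48 h, with urine collected throughout. At 48 h, liver and kidneys were assessed histologically. Liver was graded as vacuolation (1+) or centrilobular necrosis (2+ to 4+); kidney was graded as deep cortical tubular necrosis.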

Mus musculus [30] = assay: The compound tested for toxicity in kidney against female mouse after intragastric administration of 10.0 mmol/kg; Normal; conditions: in vivo
[31] = Percent of total excretion of 3-methoxyacetaminophen glucuronide; format: ADME; outline: as §3
[32] = Percent of total excretion of N-methoxyacetaminophen glucuronide; format: ADME; outline: as §3
[33] = Percent of total excretion of acetaminophen; format: ADME; outline: as §3
[34] = Percent of total excretion of N-hydroxyacetaminophen sulfate; format: ADME; outline: as §3
Mus musculus [35] = assay: The compound tested for toxicity in liver against female mouse after intragastric administration of 10 mmol/kg; signifies centrilobular necrosis of liver; format: organism-based; conditions: in vivo, po; outline: as §13
[36] = Percent of total excretion of N-methoxyacetaminophen sulfate; format: ADME; outline: as §3
[37] = Percent of total excretion of acetaminophen glucuronide; format: ADME; outline: as §3
[38] = Percent of total excretion of 3-(thiomethyl)acetaminophen glucuronide; format: ADME; outline: as §3
Mus musculus [39] = assay: The compound tested for toxicity in liver against female mouse after intravenous administration of 2.0 mmol/kg; signifies centrilobular necrosis of liver; format: organism-based; conditions: in vivo; outline: as §13
[40] = Percent of total excretion of 3-(thiomethyl)acetaminophen sulfate; format: ADME; outline: as §3
[41] = Percent of total excretion of acetaminophen sulfate; format: ADME
Outline: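 Rats (male Sprague-Dawley, 1.0 or 2.0 mmol/kg ip) and Swiss mice (males 2.0 mmol/kg ip; females 2.0 mmol/kg iv or 10 mmol/kg intragastric) dosed in aqueous solution. Urine was collected over 0–48 h in metabolic cages. Filtered urine went through gradient HPLC (pH 7.2 buffer, 0→50% methanol; 254/280 nm), quantified against standard peak-area response factors. Values are % of total excreted metabolites.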

[42] = Percent of total excretion of acetaminophen-mercapturic acid; format: ADME; outline: as §3
[43] = Percent of total excretion of N-hydroxyacetaminophen glucuronide; format: ADME; outline: as §3

SMILES: CC(=O)N(O)c1ccc(O)cc1
- Toxicity (Rattus norvegicus [1]): Positive
- Total excretion [2]: 9% and 15.9%
- Total excretion (Rattus norvegicus [3]): 7%
- Total excretion (Rattus norvegicus [4]): 1.5%
- Total excretion (Rattus norvegicus [5]): 14.5%
- Total excretion (Rattus norvegicus [6]): 10.8%
- Total excretion [7]: 2% and 4.1%
- Total excretion (Rattus norvegicus [8]): 0%
- Total excretion (Rattus norvegicus [9]): 0%
- Total excretion (Rattus norvegicus [10]): 1.9%
- Toxicity (Rattus norvegicus [11]): 0
- Total excretion [12]: 18% and 25.9%
- Total excretion [13]: 2.3% and 3.4%
- Total excretion [14]: 5% and 4.5%
- Toxicity (Mus musculus [15]): 2
- Toxicity (Rattus norvegicus [16]): 0
- Toxicity (Mus musculus [17]): 0
- Total excretion (Rattus norvegicus [18]): 8.1%
- Toxicity (Rattus norvegicus [19]): 0
- Total excretion (Rattus norvegicus [20]): 51.3%
- Dose (Rattus norvegicus [21]): 55%
- Total excretion [22]: 2.7% and 3%
- Total excretion (Rattus norvegicus [23]): 5.1%
- Total excretion [24]: 0%
- Dose (Rattus norvegicus [25]): 70.9%
- Total excretion [26]: 13.2% and 6.1%
- Dose (Mus musculus [27]): 41.5%

SMILES: CC(=O)Nc1ccc(O)cc1 [ACETAMINOPHEN]
- Total excretion [28]: 2.9% and 10.4%
- Toxicity (Mus musculus [29]): 0
- Toxicity (Mus musculus [30]): 0
- Total excretion [31]: 0%
- Total excretion [32]: 0%
- Total excretion [33]: 11.9% and 12.1%
- Total excretion [34]: 0%
- Toxicity (Mus musculus [35]): 3
- Total excretion [36]: 0%
- Total excretion [37]: 64% and 58.4%
- Total excretion [38]: 0.7% and 0.6%
- Toxicity (Mus musculus [39]): 2
- Total excretion [40]: 3.3% and 1.5%
- Total excretion [41]: 13.8% and 13.3%
- Total excretion [42]: 3.5% and 3.8%
- Total excretion [43]: 0%
